Source: ChEMBL document CHEMBL4270522, “Halogenated trimethoprim derivatives as multidrug-resistant Staphylococcus aureus therapeutics” (Bioorg Med Chem, 2018)
Values after ≈ are worked out from the molar mass of the structure shown.

Columns and labels:
Staphylococcus aureus [1] = assay: Antibacterial activity against hospital-associated methicillin-resistant Staphylococcus aureus COL after 20 hrs by CLSI microdilution assay; assay type: functional
Staphylococcus aureus [2] = assay: Antibacterial activity against methicillin-resistant Staphylococcus aureus USA300 after 20 hrs by CLSI microdilution assay; assay type: functional; details: USA300, 20 h
Staphylococcus aureus [3] = assay: Antibacterial activity against methicillin-resistant Staphylococcus aureus USA300 at 5 ug after 18 to 20 hrs by CLSI disk diffusion assay; assay type: functional; details: read-out: DIZ
Summary of the method: (§1)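 Disk diffusion on 4 mm Mueller-Hinton agar swabbed with about 10^8 CFU/mL suspension in PBS; 6 mm paper disk loaded with 5 µg compound in DMSO; 37 °C ambient air for 18–20 h; diameter of the complete inhibition zone measured in mm with callipers from the plate back; at least three independent experiments, mean with standard error; 6 mm means no inhibition.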

Staphylococcus aureus [4] = assay: Antibacterial activity against hospital-associated methicillin-resistant Staphylococcus aureus COL at 5 ug after 18 to 20 hrs by CLSI disk diffusion assay; assay type: functional; details: read-out: DIZ; summary of the method: as §1
Staphylococcus aureus [5] = assay: Antibacterial activity against methicillin-susceptible Staphylococcus aureus ATCC 29213 after 20 hrs by CLSI microdilution assay; assay type: functional; details: ATCC 29213, 20 h
Staphylococcus aureus [6] = assay: Antibacterial activity against methicillin-susceptible Staphylococcus aureus ATCC 25923 at 5 ug after 18 to 20 hrs by CLSI disk diffusion assay; assay type: functional; details: read-out: DIZ
Summary of the method: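 Mueller-Hinton agar, 4 mm deep, swabbed with PBS-diluted overnight TSB culture (~10^8 CFU/mL). Paper disk (6 mm) loaded with compound in DMSO, incubated 37 °C in ambient air. Complete inhibition zone diameter read from plate back with callipers; 6 mm means no inhibition. At least three independent experiments, mean with standard error.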

Staphylococcus aureus [7] = assay: Bactericidal activity against hospital-associated methicillin-resistant Staphylococcus aureus COL preincubated for 20 hrs followed by agar plating and measured after 18 to 20 hrs; assay type: functional
Summary of the method: (§2)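 MBC taken from broth microdilution (final about 10^5 CFU/mL, Mueller-Hinton broth, 37 °C for 20 h). Clear wells (basal optical density) were spread on TSA plates and incubated at 37 °C for 18–20 h. The lowest concentration giving no colonies is reported. At least triplicate.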

Staphylococcus aureus [8] = assay: Bactericidal activity against methicillin-resistant Staphylococcus aureus USA300 preincubated for 20 hrs followed by agar plating and measured after 18 to 20 hrs; assay type: functional; summary of the method: as §2
A549 = assay: Cytotoxicity against human A549 cells after 24 to 48 hrs by fluorescence-based assay; assay type: cell-based
Summary of the method: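 A549 cells, ~10^4 per well in DMEM, given 2-fold serial dilutions of compound (DMSO stock diluted in DMEM). Incubated at 37 °C, 5% CO2. PrestoBlue added for 1 h, then fluorescence read at excitation 535 nm and emission 610 nm as a measure of viable cells.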

Staphylococcus aureus [9] = assay: Bactericidal activity against methicillin-susceptible Staphylococcus aureus ATCC 29213 preincubated for 20 hrs followed by agar plating and measured after 18 to 20 hrs; assay type: functional
Summary of the method: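 Broth microdilution per CLSI guideline. Compounds diluted 2-fold in MHB from 100 mM DMSO stocks. Inoculum ~10^5 CFU/mL final, from overnight TSB culture diluted in PBS. Plates incubated at 37 °C. Wells without growth by optical density spread on TSA and incubated at 37 °C. MBC is the lowest concentration giving no colonies. At least triplicate.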

Staphylococcus aureus [10] = assay: Synergistic antibacterial activity against methicillin-susceptible Staphylococcus aureus ATCC 29213 in presence of TMP-Br after 20 hrs by broth microdilution-based checkerboard titration assay; assay type: functional
Staphylococcus aureus [11] = assay: Potentiation of TMP-Cl-mediated antibacterial activity against hospital-associated methicillin-resistant Staphylococcus aureus COL assessed as TMP-Cl MIC after 20 hrs by CLSI microdilution assay (reference value: 5 microg/ml); assay type: functional
Staphylococcus aureus [12] = assay: microbe, parasite or virus in culture; assay type: functional; details: ATCC 29213, 20 h
Staphylococcus aureus [13] = assay: microbe, parasite or virus in culture; assay type: functional; details: ATCC 29213, 20 h; remark: listed apart in the source
Staphylococcus aureus [14] = assay: Potentiation of TMP-Br-mediated antibacterial activity against hospital-associated methicillin-resistant Staphylococcus aureus COL assessed as TMP-Br MIC after 20 hrs by CLSI microdilution assay (reference value: 5 microg/ml); assay type: functional
Staphylococcus aureus [15] = assay: Synergistic antibacterial activity against methicillin-resistant Staphylococcus aureus USA300 in presence of TMP-Br after 20 hrs by broth microdilution-based checkerboard titration assay; assay type: functional
Staphylococcus aureus [16] = assay: microbe, parasite or virus in culture; assay type: functional; details: ATCC 29213, 20 h; remark: listed apart in the source
Staphylococcus aureus [17] = assay: Potentiation of TMP-I-mediated antibacterial activity against hospital-associated methicillin-resistant Staphylococcus aureus COL assessed as TMP-I MIC after 20 hrs by CLSI microdilution assay (reference value: 2.50 microg/ml); assay type: functional
Staphylococcus aureus [18] = assay: microbe, parasite or virus in culture; assay type: functional; details: USA300, 20 h
Staphylococcus aureus [19] = assay: Synergistic antibacterial activity against methicillin-susceptible Staphylococcus aureus ATCC 29213 in presence of TMP-Cl after 20 hrs by broth microdilution-based checkerboard titration assay; assay type: functional
Staphylococcus aureus [20] = assay: Synergistic antibacterial activity against methicillin-resistant Staphylococcus aureus USA300 in presence of TMP-Cl after 20 hrs by broth microdilution-based checkerboard titration assay; assay type: functional
Staphylococcus aureus [21] = assay: microbe, parasite or virus in culture; assay type: functional; details: USA300, 20 h; remark: listed apart in the source
Staphylococcus aureus [22] = assay: Synergistic antibacterial activity against methicillin-susceptible Staphylococcus aureus ATCC 29213 in presence of TMP after 20 hrs by broth microdilution-based checkerboard titration assay; assay type: functional
Staphylococcus aureus [23] = assay: Synergistic antibacterial activity against hospital-associated methicillin-resistant Staphylococcus aureus COL in presence of TMP-Cl after 20 hrs by broth microdilution-based checkerboard titration assay; assay type: functional
Staphylococcus aureus [24] = assay: Synergistic antibacterial activity against hospital-associated methicillin-resistant Staphylococcus aureus COL in presence of TMP after 20 hrs by broth microdilution-based checkerboard titration assay; assay type: functional
Staphylococcus aureus [25] = assay: Synergistic antibacterial activity against hospital-associated methicillin-resistant Staphylococcus aureus COL in presence of TMP-Br after 20 hrs by broth microdilution-based checkerboard titration assay; assay type: functional
Staphylococcus aureus [26] = assay: Synergistic antibacterial activity against methicillin-resistant Staphylococcus aureus USA300 in presence of TMP-I after 20 hrs by broth microdilution-based checkerboard titration assay; assay type: functional
Staphylococcus aureus [27] = assay: Potentiation of TMP-Cl-mediated antibacterial activity against methicillin-resistant Staphylococcus aureus USA300 assessed as TMP-Cl MIC after 20 hrs by CLSI microdilution assay (reference value: 2.50 microg/ml); assay type: functional; details: USA300, 20 h
Staphylococcus aureus [28] = assay: Synergistic antibacterial activity against methicillin-susceptible Staphylococcus aureus ATCC 29213 in presence of TMP-I after 20 hrs by broth microdilution-based checkerboard titration assay; assay type: functional
Staphylococcus aureus [29] = assay: Synergistic antibacterial activity against hospital-associated methicillin-resistant Staphylococcus aureus COL in presence of TMP-I after 20 hrs by broth microdilution-based checkerboard titration assay; assay type: functional
Staphylococcus aureus [30] = assay: Potentiation of TMP-mediated antibacterial activity against hospital-associated methicillin-resistant Staphylococcus aureus COL assessed as TMP MIC after 20 hrs by CLSI microdilution assay (reference value: 5 microg/ml); assay type: functional
Staphylococcus aureus [31] = assay: Synergistic antibacterial activity against methicillin-resistant Staphylococcus aureus USA300 in presence of TMP after 20 hrs by broth microdilution-based checkerboard titration assay; assay type: functional
Staphylococcus aureus [32] = assay: microbe, parasite or virus in culture; assay type: functional; details: USA300, 20 h; remark: listed apart in the source
Staphylococcus aureus [33] = assay: microbe, parasite or virus in culture; assay type: functional; details: ATCC 29213, 20 h; remark: listed apart in the source
Staphylococcus aureus [34] = assay: Synergistic antibacterial activity against methicillin-resistant Staphylococcus aureus USA300 in presence of sulfamethoxazole after 20 hrs by broth microdilution-based checkerboard titration assay; assay type: functional
Staphylococcus aureus [35] = assay: Synergistic antibacterial activity against methicillin-susceptible Staphylococcus aureus ATCC 29213 assessed as fractional inhibitory concentration index in presence of sulfamethoxazole after 18 hrs by broth microdilution-based checkerboard titration assay; assay type: functional
Staphylococcus aureus [36] = assay: Synergistic antibacterial activity against methicillin-susceptible Staphylococcus aureus ATCC 29213 in presence of sulfamethoxazole after 20 hrs by broth microdilution-based checkerboard titration assay; assay type: functional
Staphylococcus aureus [37] = assay: Synergistic antibacterial activity against hospital-associated methicillin-resistant Staphylococcus aureus COL assessed as fractional inhibitory concentration index in presence of sulfamethoxazole after 18 hrs by broth microdilution-based checkerboard titration assay; assay type: functional
Staphylococcus aureus [38] = assay: Synergistic antibacterial activity against hospital-associated methicillin-resistant Staphylococcus aureus COL in presence of sulfamethoxazole after 20 hrs by broth microdilution-based checkerboard titration assay; assay type: functional
Staphylococcus aureus [39] = assay: Synergistic antibacterial activity against methicillin-resistant Staphylococcus aureus USA300 assessed as fractional inhibitory concentration index in presence of sulfamethoxazole after 18 hrs by broth microdilution-based checkerboard titration assay; assay type: functional
Staphylococcus aureus [40] = assay: Potentiation of sulfamethoxazole-mediated antibacterial activity against hospital-associated methicillin-resistant Staphylococcus aureus COL assessed as sulfamethoxazole MIC after 20 hrs by CLSI microdilution assay (reference value: 200 microg/ml); assay type: functional
Staphylococcus aureus [41] = assay: Potentiation of sulfamethoxazole-mediated antibacterial activity against methicillin-resistant Staphylococcus aureus USA300 assessed as sulfamethoxazole MIC after 20 hrs by CLSI microdilution assay (reference value: 100 microg/ml); assay type: functional; details: USA300, 20 h
Staphylococcus aureus [42] = assay: Potentiation of sulfamethoxazole-mediated antibacterial activity against methicillin-susceptible Staphylococcus aureus ATCC 29213 assessed as sulfamethoxazole MIC after 20 hrs by CLSI microdilution assay (reference value: 100 microg/ml); assay type: functional; details: ATCC 29213, 20 h

`COc1ccc(Cc2cnc(N)nc2N)cc1OC` [DIAVERIDINE] showed an MIC (Staphylococcus aureus [1]) of 10 µg/mL (≈ 38.4 µM), an MIC (Staphylococcus aureus [2]) of 5 µg/mL (≈ 19.2 µM) and a zone of inhibition at 5 µg/disc (Staphylococcus aureus [3]) of 6 mm. The zone of inhibition at 5 µg/disc (Staphylococcus aureus [4]) was 6 mm, the MIC (Staphylococcus aureus [5]) was 5 µg/mL (≈ 19.2 µM) and the zone of inhibition at 5 µg/disc (Staphylococcus aureus [6]) was 8.81 mm. The MBC (Staphylococcus aureus [7]) was 20 µg/mL (≈ 76.8 µM), the MBC (Staphylococcus aureus [8]) was 10 µg/mL (≈ 38.4 µM) and the IC50 (A549) was greater than 1000 µM. The MBC (Staphylococcus aureus [9]) was 5 µg/mL (≈ 19.2 µM).
Work on `Cc1cc(NS(=O)(=O)c2ccc(N)cc2)no1` [SULFAMETHOXAZOLE] yielded an FIC (Staphylococcus aureus [10]) of 0.06, an MIC (Staphylococcus aureus [1]) of 200 µg/mL (≈ 790 µM) and an MIC (Staphylococcus aureus [11]) of 0.31 µg/mL. For the same compound, the MIC (Staphylococcus aureus [12]) was 0.08 µg/mL (≈ 0.316 µM), the MIC (Staphylococcus aureus [13]) was 0.08 µg/mL (≈ 0.316 µM) and the MIC (Staphylococcus aureus [14]) was 0.31 µg/mL. It also gave an FIC (Staphylococcus aureus [15]) of 0.12, an MIC (Staphylococcus aureus [2]) of 100 µg/mL (≈ 395 µM) and an MIC (Staphylococcus aureus [16]) of 0.08 µg/mL (≈ 0.316 µM). It also gave an MIC (Staphylococcus aureus [17]) of 0.16 µg/mL, an MIC (Staphylococcus aureus [18]) of 0.08 µg/mL (≈ 0.316 µM) and an FIC (Staphylococcus aureus [19]) of 0.06. The FIC (Staphylococcus aureus [20]) was 0.06, the MIC (Staphylococcus aureus [21]) was 0.08 µg/mL (≈ 0.316 µM) and the FIC (Staphylococcus aureus [22]) was 0.06. For the same compound, the MIC (Staphylococcus aureus [5]) was 100 µg/mL (≈ 395 µM), the FIC (Staphylococcus aureus [23]) was 0.06 and the FIC (Staphylococcus aureus [24]) was 0.06. The FIC (Staphylococcus aureus [25]) was 0.06, the FIC (Staphylococcus aureus [26]) was 0.06 and the MIC (Staphylococcus aureus [27]) was 0.16 µg/mL. For the same compound, the FIC (Staphylococcus aureus [28]) was 0.06, the FIC (Staphylococcus aureus [29]) was 0.06 and the MIC (Staphylococcus aureus [30]) was 0.31 µg/mL. The FIC (Staphylococcus aureus [31]) was 0.06, the MIC (Staphylococcus aureus [32]) was 0.16 µg/mL (≈ 0.632 µM) and the MIC (Staphylococcus aureus [33]) was 0.08 µg/mL (≈ 0.316 µM).
For `COc1cc(Cc2cnc(N)nc2N)cc(OC)c1OC` [TRIMETHOPRIM], the MIC (Staphylococcus aureus [1]) was 5 µg/mL (≈ 17.2 µM), the FIC (Staphylococcus aureus [34]) was 0.06 and the “fractional inhibitory concentration index (FICI)” value (Staphylococcus aureus [35]) was 0.12. For the same compound, the FIC (Staphylococcus aureus [36]) was 0.06, the MIC (Staphylococcus aureus [2]) was 1.25 µg/mL (≈ 4.31 µM) and the “fractional inhibitory concentration index (FICI)” value (Staphylococcus aureus [37]) was 0.12. The zone of inhibition at 5 µg/disc (Staphylococcus aureus [3]) was 22.8 mm, the FIC (Staphylococcus aureus [38]) was 0.06 and the “fractional inhibitory concentration index (FICI)” value (Staphylococcus aureus [39]) was 0.12. For the same compound, the zone of inhibition at 5 µg/disc (Staphylococcus aureus [4]) was 6 mm, the MIC (Staphylococcus aureus [40]) was 12.5 µg/mL and the MIC (Staphylococcus aureus [41]) was 6.25 µg/mL. The MIC (Staphylococcus aureus [5]) was 1.25 µg/mL (≈ 4.31 µM), the zone of inhibition at 5 µg/disc (Staphylococcus aureus [6]) was 20.2 mm and the MBC (Staphylococcus aureus [7]) was 10 µg/mL (≈ 34.4 µM). The MBC (Staphylococcus aureus [8]) was 2.5 µg/mL (≈ 8.61 µM), the MIC (Staphylococcus aureus [42]) was 6.25 µg/mL and the MBC (Staphylococcus aureus [9]) was 1.25 µg/mL (≈ 4.31 µM).
